Experimental findings from ChEMBL document CHEMBL4619740, “Chalcones bearing a 3,4,5-trimethoxyphenyl motif are capable of selectively inhibiting oncogenic K-Ras signaling” (Bioorg Med Chem Lett, 2020) are described below.

The source made the active and inactive calls. The calls are words filed in the database; no cut-off is given here.

One experiment deals with GTPase KRas (Homo sapiens, UniProt P01116, G12V). The experiment can be described thus: Inhibition of GFP-tagged KRAS G12V mutant (unknown origin) expressed in MDCK cells cotransfected with mCherry-CAXX assessed as increase in KRAS G12V-plasma membrane dissociation incubated for 48 hrs by quantitative confocal microscopic method. The experiment is classed as cell-based. An outline of the steps: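 MDCK cells stably co-expressing mGFP-K-RasG12V and mCherry-CAAX (endomembrane marker) treated with a range of compound concentrations for 48h. Cells fixed in 4% paraformaldehyde, imaged by confocal microscopy. PM dissociation scored as the fraction of mCherry-CAAX co-localized with GFP-K-RasG12V (Manders coefficient). IC50 estimated from dose-response plots from three independent experiments.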
GTPase KRas, sequence (P01116 whole entry G12V): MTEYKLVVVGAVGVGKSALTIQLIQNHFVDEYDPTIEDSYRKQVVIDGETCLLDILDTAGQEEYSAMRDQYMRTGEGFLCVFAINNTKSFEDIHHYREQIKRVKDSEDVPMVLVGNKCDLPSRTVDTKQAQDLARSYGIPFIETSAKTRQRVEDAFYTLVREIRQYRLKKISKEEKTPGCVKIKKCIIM

The test system of experiment [1] is GTPase HRas (Homo sapiens), P01112 [G12V]. The experiment can be described thus: Inhibition of GFP-tagged HRAS G12V mutant (unknown origin) expressed in MDCK cells cotransfected with mCherry-CAXX assessed as effect on HRAS G12V-plasma membrane dissociation incubated for 48 hrs by quantitative confocal microscopic method. The experiment is classed as cell-based. An outline of the steps: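 MDCK cells stably co-expressing mGFP-RasG12V (K- or H-) and mCherry-CAAX endomembrane marker treated with a range of concentrations for 48 h, fixed in 4% paraformaldehyde, imaged by quantitative confocal microscopy. Fraction of mCherry-CAAX co-localized with GFP-Ras by Manders coefficient; IC50 for PM dissociation estimated from dose-response plots of three independent experiments.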
GTPase HRas (Homo sapiens), P01112 [G12V], sequence (P01112 whole entry G12V): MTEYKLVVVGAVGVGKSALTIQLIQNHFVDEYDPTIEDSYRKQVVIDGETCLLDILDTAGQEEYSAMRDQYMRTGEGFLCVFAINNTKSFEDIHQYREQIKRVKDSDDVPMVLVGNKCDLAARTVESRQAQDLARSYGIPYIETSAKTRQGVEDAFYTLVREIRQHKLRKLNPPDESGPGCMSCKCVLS

Experiment [2] deals with GTPase KRas (Homo sapiens), P01116 [G12V]. The experiment can be described thus: Inhibition of GFP-tagged KRAS G12V mutant (unknown origin) expressed in MDCK cells assessed as reduction in Akt phosphorylation level incubated for 48 hrs by Western blot analysis. The experiment is classed as cell-based. An outline of the steps: (§1)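 MDCK cells stably expressing GFP-tagged K-RasG12V or H-RasG12V treated 48 h; lysates immunoblotted with anti-ppERK or anti-pAkt (S473) antibodies, total ERK and Akt as loading controls. Quantified as means ± S.E.M. of three independent experiments versus DMSO-treated cells; one-way ANOVA.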
GTPase KRas (Homo sapiens), P01116 [G12V], sequence (P01116 whole entry G12V): as the sequence (P01116 whole entry G12V) above
For orientation: In western blotting, separated proteins are transferred to a membrane and probed.

Experiment [3] has the same test system. The experiment can be described thus: Inhibition of GFP-tagged KRAS G12V mutant (unknown origin) expressed in MDCK cells assessed as reduction in ERK phosphorylation level incubated for 48 hrs by Western blot analysis. Type of experiment: cell-based. An outline of the steps: as §1
Experiment [4] has as its system GTPase HRas (Homo sapiens), P01112 [G12V]. The experiment can be described thus: Inhibition of GFP-tagged HRAS G12V mutant (unknown origin) expressed in MDCK cells assessed as reduction in Akt phosphorylation level incubated for 48 hrs by Western blot analysis. The experiment is classed as cell-based. An outline of the steps:
as §1

Experiment [5] has the same test system. The experiment can be described thus: Inhibition of GFP-tagged HRAS G12V mutant (unknown origin) expressed in MDCK cells assessed as reduction in ERK phosphorylation level incubated for 48 hrs by Western blot analysis. The experiment is classed as cell-based. An outline of the steps:
as §1

For experiment [6], the target named is GTPase KRas (Homo sapiens) (UniProt P01116). The experiment is described as follows: Inhibition of KRAS in human NCI-H358 cells assessed as MARCK phosphorylation level at 1 uM incubated for 48 hrs by Western blot analysis (reference value: 1.00 +/- 0.39). Type of experiment: cell-based.
GTPase KRas (Homo sapiens), sequence (P01116 whole entry, looked up): as the sequence (P01116 whole entry G12V) above, with V12G counted along it
The target is the same in experiment [7]. The experiment can be described thus: Inhibition of KRAS in human NCI-H358 cells assessed as MARCK phosphorylation level at 5 uM incubated for 48 hrs by Western blot analysis (reference value: 1.00 +/- 0.39). The experiment is classed as cell-based.
For experiment [8] the target is unchanged. The experiment can be described thus: Inhibition of KRAS in human NCI-H358 cells assessed as MARCK phosphorylation level at 10 uM incubated for 48 hrs by Western blot analysis (reference value: 1.00 +/- 0.39). The experiment is classed as cell-based.
Experiment [9] shares this target. The experiment can be described thus: Inhibition of KRAS in human NCI-H358 cells assessed as MARCK phosphorylation level at 25 uM incubated for 48 hrs by Western blot analysis (reference value: 1.00 +/- 0.39). The experiment is classed as cell-based.
Experiment [10] concerns GTPase KRas (Homo sapiens), P01116 [G12V]. The experiment can be described thus: Inhibition of GFP-tagged KRAS G12V mutant (unknown origin) expressed in MDCK cells assessed as MARCK phosphorylation level at 1 uM incubated for 48 hrs by Western blot analysis (reference value: 1.00 +/- 0.13). The experiment is classed as cell-based.
Experiment [11] has the same test system. The experiment can be described thus: Inhibition of GFP-tagged KRAS G12V mutant (unknown origin) expressed in MDCK cells assessed as MARCK phosphorylation level at 5 uM incubated for 48 hrs by Western blot analysis (reference value: 1.00 +/- 0.13). The experiment is classed as cell-based.
For experiment [12] the test system is unchanged. The experiment can be described thus: Inhibition of GFP-tagged KRAS G12V mutant (unknown origin) expressed in MDCK cells assessed as MARCK phosphorylation level at 10 uM incubated for 48 hrs by Western blot analysis (reference value: 1.00 +/- 0.13). The experiment is classed as cell-based.
The test system is the same in experiment [13]. The experiment can be described thus: Inhibition of GFP-tagged KRAS G12V mutant (unknown origin) expressed in MDCK cells assessed as MARCK phosphorylation level at 25 uM incubated for 48 hrs by Western blot analysis (reference value: 1.00 +/- 0.13). The experiment is classed as cell-based.
Experiment [14] relates to GTPase KRas (Homo sapiens), P01116 [G12V,S181A]. The experiment is described as follows: Inhibition of GFP-tagged KRAS G12V/S181A mutant (unknown origin) expressed in MDCK cells cotransfected with mCherry-CAXX assessed as reduction in KRAS G12V-plasma membrane dissociation incubated for 48 hrs by quantitative confocal microscopic method. The experiment is classed as cell-based.
GTPase KRas (Homo sapiens), P01116 [G12V,S181A], sequence (P01116 1-164 with tags or gaps G12V,S181A): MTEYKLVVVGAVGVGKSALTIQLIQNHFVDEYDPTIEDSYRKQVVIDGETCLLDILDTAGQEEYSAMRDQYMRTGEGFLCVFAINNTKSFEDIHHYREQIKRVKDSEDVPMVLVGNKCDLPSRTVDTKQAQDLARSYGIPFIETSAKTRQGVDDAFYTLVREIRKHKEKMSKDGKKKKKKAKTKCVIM

Experiment [15] deals with GTPase KRas (Homo sapiens) (UniProt P01116). The experiment is described as follows: Inhibition of KRAS in human NCI-H358 cells assessed as increase in MARCK phosphorylation level incubated for 48 hrs by Western blot analysis.
In experiment [16] the test system is GTPase KRas (Homo sapiens), P01116 [G12V]. The experiment is described as follows: Inhibition of GFP-tagged KRAS G12V mutant (unknown origin) expressed in MDCK cells assessed as increase in MARCK phosphorylation level incubated for 48 hrs by Western blot analysis.

Usually IC50 stands for the concentration at which inhibition is half-maximal. Turning to `COc1cc(/C=C/C(=O)c2ccc(Br)cc2)cc(OC)c1OC`, the IC50 at GTPase KRas was 24.6 µM.

With `COc1cc(/C=C/C(=O)c2c(F)cccc2F)cc(OC)c1OC`, on GTPase KRas, the IC50 turned out to be 8.2 µM.

Consider `COc1cc(C(=O)/C=C/c2ccc([N+](=O)[O-])cc2)cc(OC)c1OC`, for which the IC50 at GTPase KRas was determined as 8.2 µM.

Take `COc1ccc(C(=O)/C=C/c2cc(OC)c(OC)c(OC)c2)cc1`: the 50% inhibitory concentration (IC50) on GTPase KRas amounted to 8.29 µM.

With `COc1cc(/C=C/C(=O)c2ccc(N)cc2)cc(OC)c1OC`, on GTPase KRas, the 50% inhibitory concentration (IC50) turned out to be 9.17 µM.

Take `COc1cc(/C=C/C(=O)c2ccc(F)cc2)cc(OC)c1OC`: the 50% inhibitory concentration (IC50) at GTPase KRas was 15.9 µM.

With `COc1cc(/C=C/C(=O)c2ccc(N(C)C)cc2)cc(OC)c1OC`, the IC50 at GTPase KRas was determined as 7.42 µM. Moreover, the inhibition result in experiment [1] is “inactive”.

On to `COc1cc(/C=C/C(=O)c2ccccn2)cc(OC)c1OC`, for which the IC50 at GTPase KRas is 53 µM.

Take `COc1cc(C(=O)/C=C/c2c(F)cccc2F)cc(OC)c1OC`: the concentration for half-maximal inhibition (IC50) at GTPase KRas was determined as 7.49 µM.

On to `COc1cc(/C=C/C(=O)c2ccc([N+](=O)[O-])cc2)cc(OC)c1OC`, for which the concentration for half-maximal inhibition (IC50) on GTPase KRas was 7.01 µM. Moreover, the inhibition entry in experiment [1], in experiment [4], in experiment [5] and in [14] was “inactive” throughout. The inhibition result in experiment [2] and in [3] was “Active” throughout. For the same molecule, the fold change (FC) in experiment [6] amounted to 1.89; in experiment [7], 1.92; in [8], 2.57; in [9], 2.65; in experiment [10] it was 1.31; in experiment [11] it was 1.76. Also, the fold change (FC) in experiment [12] was found to be 2.85; in experiment [13] it was 2.8. Besides, the inhibition entry in experiment [15] and in [16] was “Dose-dependent effect” each time.
